{"source": "ChEMBL document CHEMBL1123505", "about": "“Synthesis, structure, and antitumor activity of N-salicyloyl-N'-(2-furylthiocarbonyl)hydrazine and its copper(II) complex” (1986)", "type_in_all_cases": "functional", "key": {"[1]": {"test_system": "Mus musculus", "assay": "Antitumor activity against fibrosarcoma infected mice at the dosage of 10 mg/kg (ip) and expressed as no. of mice injected; T/C= 6/6"}, "[2]": {"test_system": "Mus musculus", "assay": "Antitumor activity against fibrosarcoma infected mice at the dosage of 10 mg/kg (sc) and expressed as no. of mice injected; T/C= 8/7"}, "[3]": {"test_system": "Mus musculus", "assay": "Antitumor activity against fibrosarcoma infected mice at the dosage of 25 mg/kg (ip) and expressed as no. of mice injected; T/C= 10/10"}, "[4]": {"test_system": "Mus musculus", "assay": "Antitumor activity against fibrosarcoma infected mice at the dosage of 25 mg/kg (sc) and expressed as no. of mice injected; T/C= 8/9"}, "[5]": {"test_system": "Mus musculus", "assay": "Antitumor activity against fibrosarcoma infected mice at the dosage of 50 mg/kg (ip) and expressed as no. of mice injected; T/C= 8/8"}, "[6]": {"test_system": "Mus musculus", "assay": "Antitumor activity against fibrosarcoma infected mice at the dosage of 5 mg/kg (ip) and expressed as no. of mice injected; T/C= 8/6"}, "[7]": {"test_system": "Mus musculus", "assay": "Antitumor activity against fibrosarcoma infected mice at the dosage of 5 mg/kg (sc) and expressed as no. of mice injected; T/C= 7/7"}, "[8]": {"test_system": "Mus musculus", "assay": "Antitumor activity expressed as the no. of mice surviving >6 months was tested against fibrosarcoma at the dosage of 50 mg/kg (ip)", "method_in_brief": "(§1)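 Fibrosarcoma was established by sc inoculation of 4 × 10⁶ cells in mice. On day 3 they received a single ip or sc injection of compound freshly suspended in 0.89% saline, with 5–10 mice per group. The count is of mice surviving 6 months or more after treatment, scored as tumor-free, with the percentage of the group also given.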"}, "[9]": {"test_system": "Mus musculus", "assay": "Antitumor activity expressed as the no. of mice surviving >6 months was tested against fibrosarcoma at the dosage of 5 mg/kg (ip)", "method_in_brief": "as §1"}, "[10]": {"test_system": "Mus musculus", "assay": "Antitumor activity expressed as %T/C was tested against fibrosarcoma at the dosage of 10 mg/Kg (sc)", "method_in_brief": "(§2)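 Fibrosarcoma: 4 × 10⁶ cells were given sc to C₃H/He mice, 25–30 g. A single ip or sc dose in 0.89% saline followed on day three, with saline-injected controls. Mean life span of nonsurvivors excludes mice surviving 6 months or more, which were counted as tumour-free. T/C% is treated mean survival, excluding tumour-free survivors, divided by untreated mean life span ×100.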"}, "[11]": {"test_system": "Mus musculus", "assay": "Antitumor activity expressed as %T/C was tested against fibrosarcoma at the dosage of 25 mg/Kg (ip)", "method_in_brief": "as §2"}, "[12]": {"test_system": "Mus musculus", "assay": "Antitumor activity expressed as %T/C was tested against fibrosarcoma at the dosage of 25 mg/Kg (sc)", "method_in_brief": "as §2"}, "[13]": {"test_system": "Mus musculus", "assay": "Antitumor activity expressed as %T/C was tested against fibrosarcoma at the dosage of 5 mg/Kg (ip)", "method_in_brief": "as §2"}, "[14]": {"test_system": "Mus musculus", "assay": "Antitumor activity expressed as %T/C was tested against fibrosarcoma at the dosage of 5 mg/Kg (sc)", "method_in_brief": "as §2"}, "[15]": {"test_system": "Mus musculus", "assay": "Antitumor activity expressed as %T/C was tested against fibrosarcoma at the dosage of 50 mg/Kg (ip)", "method_in_brief": "as §2"}, "[16]": {"test_system": "Mus musculus", "assay": "Antitumor activity expressed as mean life span of nonsurvivors in days (T/C) was tested against Dalton's lymphoma at the dosage of 10 mg/kg (ip); 33/21"}, "[17]": {"test_system": "Mus musculus", "assay": "Antitumor activity expressed as mean life span of nonsurvivors in days (T/C) was tested against Dalton's lymphoma at the dosage of 25 mg/kg (ip); 41/21"}, "[18]": {"test_system": "Mus musculus", "assay": "Antitumor activity expressed as mean life span of nonsurvivors in days (T/C) was tested against Dalton's lymphoma at the dosage of 2 mg/kg (ip); 27/21"}, "[19]": {"test_system": "Mus musculus", "assay": "Antitumor activity expressed as mean life span of nonsurvivors in days (T/C) was tested against fibrosarcoma at the dosage of 10 mg/kg (ip); 38/26", "method_in_brief": "(§3)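 On day 3 after transplantation they received a single ip or sc dose of compound freshly suspended in 0.89% saline. Saline-injected controls were used, with 5–10 mice per group. Mean life span of treated nonsurvivors is shown against untreated controls, excluding mice surviving ≥6 months.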"}, "[20]": {"test_system": "Mus musculus", "assay": "Antitumor activity expressed as mean life span of nonsurvivors in days (T/C) was tested against fibrosarcoma at the dosage of 10 mg/kg (sc); 37/27", "method_in_brief": "as §3"}, "[21]": {"test_system": "Mus musculus", "assay": "Antitumor activity expressed as mean life span of nonsurvivors in days (T/C) was tested against fibrosarcoma at the dosage of 25 mg/kg (ip); 40/28", "method_in_brief": "as §3"}, "[22]": {"test_system": "Mus musculus", "assay": "Antitumor activity expressed as mean life span of nonsurvivors in days (T/C) was tested against fibrosarcoma at the dosage of 25 mg/kg (sc); 41/26", "method_in_brief": "as §3"}, "[23]": {"test_system": "Mus musculus", "assay": "Antitumor activity expressed as mean life span of nonsurvivors in days (T/C) was tested against fibrosarcoma at the dosage of 50 mg/kg (ip); 45/27", "method_in_brief": "as §3"}, "[24]": {"test_system": "Mus musculus", "assay": "Antitumor activity expressed as %T/C was tested against Dalton's lymphoma at the dosage of 10 mg/Kg (ip)", "method_in_brief": "(§4)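 Dalton's lymphoma: 2 × 10⁷ ascites cells were given ip to DbA mice, 18–20 g. A single ip dose in 0.89% saline followed on day two, with saline-injected controls. Mean life span was calculated excluding mice that survived 6 months or more. T/C% is the mean survival of treated mice, excluding tumour-free survivors, divided by the mean life span of untreated mice ×100.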"}, "[25]": {"test_system": "Mus musculus", "assay": "Antitumor activity expressed as %T/C was tested against Dalton's lymphoma at the dosage of 2 mg/Kg (ip)", "method_in_brief": "as §4"}, "[26]": {"test_system": "Mus musculus", "assay": "Antitumor activity expressed as %T/C was tested against Dalton's lymphoma at the dosage of 25 mg/Kg (ip)", "method_in_brief": "as §4"}, "[27]": {"test_system": "Mus musculus", "assay": "Antitumor activity expressed as %T/C was tested against fibrosarcoma at the dosage of 10 mg/Kg (ip)", "method_in_brief": "as §2"}, "[28]": {"test_system": "Mus musculus", "assay": "Antitumor activity expressed as the no. of mice surviving >6 months was tested against fibrosarcoma at the dosage of 10 mg/kg (ip)", "method_in_brief": "as §1"}, "[29]": {"test_system": "Mus musculus", "assay": "Antitumor activity expressed as the no. of mice surviving >6 months was tested against fibrosarcoma at the dosage of 25 mg/kg (ip)", "method_in_brief": "as §1"}, "[30]": {"test_system": "Mus musculus", "assay": "Antitumor activity expressed as the no. of mice surviving >6 months was tested against fibrosarcoma at the dosage of 25 mg/kg (sc)", "method_in_brief": "as §1"}, "[31]": {"test_system": "Mus musculus", "assay": "Antitumor activity expressed as mean life span of nonsurvivors in days (T/C) was tested against fibrosarcoma at the dosage of 5 mg/kg (ip); 41/27", "method_in_brief": "as §3"}, "[32]": {"test_system": "Mus musculus", "assay": "Antitumor activity expressed as mean life span of nonsurvivors in days (T/C) was tested against fibrosarcoma at the dosage of 5 mg/kg (sc); 36/26", "method_in_brief": "as §3"}, "[33]": {"test_system": "Mus musculus", "assay": "Antitumor activity against Dalton's lymphoma infected mice at the dosage of 10 mg/kg (ip) and expressed as no. of mice injected; T/C= 5/5"}, "[34]": {"test_system": "Mus musculus", "assay": "Antitumor activity against Dalton's lymphoma infected mice at the dosage of 25 mg/kg (ip) and expressed as no. of mice injected; T/C= 5/5"}, "[35]": {"test_system": "Mus musculus", "assay": "Antitumor activity against Dalton's lymphoma infected mice at the dosage of 2 mg/kg (ip) and expressed as no. of mice injected; T/C= 5/5"}, "[36]": {"test_system": "Mus musculus", "assay": "Antitumor activity expressed as average body weight change was tested against fibrosarcoma at the dosage of 5 mg/kg (sc)", "method_in_brief": "(§5)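 Fibrosarcoma-bearing C₃H/He mice (4 × 10⁶ cells sc) received a single ip or sc dose in 0.89% saline on day three after transplant; controls received saline. The day of injection was taken as day zero. Mice were weighed on alternate days up to 4 weeks. Values are average % weight change from the day of treatment to day 21.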"}, "[37]": {"test_system": "Mus musculus", "assay": "Antitumor activity expressed as average body weight change was tested against fibrosarcoma at the dosage of 10 mg/kg (Ip)", "method_in_brief": "as §5"}, "[38]": {"test_system": "Mus musculus", "assay": "Antitumor activity expressed as average body weight change was tested against fibrosarcoma at the dosage of 10 mg/kg (sc)", "method_in_brief": "as §5"}, "[39]": {"test_system": "Mus musculus", "assay": "Antitumor activity expressed as average body weight change was tested against fibrosarcoma at the dosage of 25 mg/kg (Ip)", "method_in_brief": "as §5"}, "[40]": {"test_system": "Mus musculus", "assay": "Antitumor activity expressed as average body weight change was tested against fibrosarcoma at the dosage of 25 mg/kg (sc)", "method_in_brief": "as §5"}, "[41]": {"test_system": "Mus musculus", "assay": "Antitumor activity expressed as average body weight change was tested against fibrosarcoma at the dosage of 50 mg/kg (Ip)", "method_in_brief": "as §5"}, "[42]": {"test_system": "Mus musculus", "assay": "Antitumor activity expressed as average body weight change was tested against fibrosarcoma at the dosage of 5 mg/kg (Ip)", "method_in_brief": "as §5"}}}
{"compound": "O=C(NN=C(S)c1ccco1)c1ccccc1O", "values": [{"measurement": "T/C", "setting": "[1]", "value": 6}, {"measurement": "T/C", "setting": "[2]", "value": 8}, {"measurement": "T/C", "setting": "[3]", "value": 10}, {"measurement": "T/C", "setting": "[4]", "value": 8}, {"measurement": "T/C", "setting": "[5]", "value": 8}, {"measurement": "T/C", "setting": "[6]", "value": 8}, {"measurement": "T/C", "setting": "[7]", "value": 7}, {"measurement": "No. of mice surviving >6 months", "setting": "[8]", "value": 6}, {"measurement": "No. of mice surviving >6 months", "setting": "[9]", "value": 4}, {"measurement": "T/C", "setting": "[10]", "value": 137, "unit": "%"}, {"measurement": "T/C", "setting": "[11]", "value": 143, "unit": "%"}, {"measurement": "T/C", "setting": "[12]", "value": 158, "unit": "%"}, {"measurement": "T/C", "setting": "[13]", "value": 152, "unit": "%"}, {"measurement": "T/C", "setting": "[14]", "value": 139, "unit": "%"}, {"measurement": "T/C", "setting": "[15]", "value": 167, "unit": "%"}, {"measurement": "T/C", "setting": "[16]", "value": 33, "unit": "days"}, {"measurement": "T/C", "setting": "[17]", "value": 41, "unit": "days"}, {"measurement": "T/C", "setting": "[18]", "value": 27, "unit": "days"}, {"measurement": "T/C", "setting": "[19]", "value": 38, "unit": "days"}, {"measurement": "T/C", "setting": "[20]", "value": 37, "unit": "days"}, {"measurement": "T/C", "setting": "[21]", "value": 40, "unit": "days"}, {"measurement": "T/C", "setting": "[22]", "value": 41, "unit": "days"}, {"measurement": "T/C", "setting": "[23]", "value": 45, "unit": "days"}, {"measurement": "T/C", "setting": "[24]", "value": 157, "unit": "%"}, {"measurement": "T/C", "setting": "[25]", "value": 128, "unit": "%"}, {"measurement": "T/C", "setting": "[26]", "value": 195, "unit": "%"}, {"measurement": "T/C", "setting": "[27]", "value": 146, "unit": "%"}, {"measurement": "No. of mice surviving >6 months", "setting": "[28]", "value": 3}, {"measurement": "No. of mice surviving >6 months", "setting": "[29]", "value": 5}, {"measurement": "No. of mice surviving >6 months", "setting": "[30]", "value": 6}, {"measurement": "T/C", "setting": "[31]", "value": 41, "unit": "days"}, {"measurement": "T/C", "setting": "[32]", "value": 36, "unit": "days"}, {"measurement": "T/C", "setting": "[33]", "value": 5}, {"measurement": "T/C", "setting": "[34]", "value": 5}, {"measurement": "T/C", "setting": "[35]", "value": 5}, {"measurement": "Average body weight change", "setting": "[36]", "value": 11.62, "unit": "%"}, {"measurement": "Average body weight change", "setting": "[37]", "value": 11.27, "unit": "%"}, {"measurement": "Average body weight change", "setting": "[38]", "value": 12.31, "unit": "%"}, {"measurement": "Average body weight change", "setting": "[39]", "value": 7.88, "unit": "%"}, {"measurement": "Average body weight change", "setting": "[40]", "value": 9.96, "unit": "%"}, {"measurement": "Average body weight change", "setting": "[41]", "value": 2.65, "unit": "%"}, {"measurement": "Average body weight change", "setting": "[42]", "value": 15.1, "unit": "%"}]}
